Experimental data from different studies.
Protocols differ between the studies behind these lines.
ABCB1: ATP-dependent translocase ABCB1 (ABCB1, Homo sapiens, UniProt P08183)
SLC47A2: Multidrug and toxin extrusion protein 2 (SLC47A2, Homo sapiens, UniProt Q86VL8)

SMILES	target	assay	system	setting	quantity	result
CCOc1cc2ncc(C#N)c(Nc3ccc(OCc4ccccn4)c(Cl)c3)c2cc1NC(=O)/C=C/CN(C)C	ABCB1		MDCK-MDR1, Caco-2	1 µM, 1 h, pH 7.4	efflux ratio	6.37
CN(C(=O)n1cnc(-c2ccc[n+]([O-])c2)c1)C1CCCCC1	SLC47A2	transporter uptake, inhibitor	MDCK-II	0.3 µg/mL	inhibition	12%
C=C[C@H]1C[N@@]2CC[C@H]1C[C@@H]2[C@@H](O)c1ccnc2ccc(OC)cc12	ABCB1		MDCK-MDR1	5 µM	Papp A→B	13.1 ×10⁻⁶ cm/s
Cc1ccc(C(=O)N2CCOC[C@H]2Cc2cccc(-n3nccn3)c2)c(-n2nccn2)c1	Cytochrome P450 2A6 (CYP2A6, Homo sapiens, UniProt P11509)	enzyme activity, inhibitor	human, liver microsomes	100 µM	inhibition	19%
C[C@]12CCCN1CC1=NNC(=O)c3cc(F)cc4[nH]c2c1c34	ABCB1		MDCK-MDR1	10 µM	Papp A→B	25.5 ×10⁻⁶ cm/s
CC[C@H](C)C(=O)N1CCC(NC(=O)Nc2ccc(OC(F)(F)F)c(F)c2)CC1	ABCB1	transporter efflux, inhibitor, fluorescence		10 µM	inhibition	< 25%
O=C(O)CSc1nnc(Br)n1-c1ccc(C2CC2)c2ccccc12	SLC47A2	transporter uptake, inhibitor	HEK293	100 µM, 2 min	inhibition	-9%
COCCc1ccc(OCC(O)CNC(C)C)cc1 (stereo not shown)	ABCB1		MDCK-MDR1	5 µM	Papp A→B	32.1 ×10⁻⁶ cm/s
C[C@H]1O[C@@H](O[C@H]2[C@@H](O)C[C@H](O[C@H]3[C@@H](O)C[C@H](O[C@H]4CC[C@@]5(C)[C@H](CC[C@@H]6[C@@H]5C[C@@H](O)[C@]5(C)[C@@H](C7=CC(=O)OC7)CC[C@]65O)C4)O[C@@H]3C)O[C@@H]2C)C[C@H](O)[C@@H]1O	ABCB1		human, plasma	oral, 0.5 mg	Cmax	1.99 ng/mL
CC1(C)CCC2(CC1)N[C@@H](C(=O)N[C@@H]1CC[C@@H](C(N)=O)OC1)[C@H](c1ccnc(Cl)c1F)[C@]21C(=O)Nc2cc(Cl)ccc21	ABCB1		Caco-2	3 µM, 2 h	efflux ratio	14.1
